The subject of data set [1] is Platelet. In words: Antiplatelet activity against rabbit platelet assessed as inhibition of arachidonic acid-induced platelet aggregation at 100 ug/ml. Type of data set: functional. The note with it: Oryctolagus cuniculus.
Data set [2] relates to Platelet. In words: Antiplatelet activity against rabbit platelet assessed as inhibition of collagen-induced platelet aggregation at 100 ug/ml. It counts as functional. The note with it: Oryctolagus cuniculus.
In data set [3] the test system is Platelet. The data set can be described thus: Antiplatelet activity against rabbit platelet assessed as inhibition of platelet activating factor-induced platelet aggregation at 100 ug/ml. Type of data set: functional. The settings on record: Oryctolagus cuniculus.
The test system of data set [4] is HL-60. In words: Induction of terminal cell differentiation in human HL60 cells assessed as cell viability at 4 uM by trypan blue exclusion method. The settings on record: read-out: Activity. Type of data set: functional. The method in brief:
(§1)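 HL-60 cells preincubated 18 h at 1.2×10^5 cells/ml, then exposed 4 days to samples in DMSO (final 0.1%). Viability by trypan blue exclusion: viable/(viable+dead)×100. Cell counts also taken after 4 days.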

The subject of data set [5] is HL-60. The data set can be described thus: Induction of terminal cell differentiation in human HL60 cells assessed as cell viability at 8.1 uM by trypan blue exclusion method. It counts as functional. The settings on record: read-out: Activity. The gist of the method:
as §1

Data set [6] concerns HL-60. The data set can be described thus: Induction of terminal cell differentiation in human HL60 cells assessed as cell viability at 16.2 uM by trypan blue exclusion method. Type of data set: functional. The settings on record: read-out: Activity. The gist of the method: as §1
The test system of data set [7] is HL-60. In words: Induction of terminal cell differentiation in human HL60 cells assessed as cell viability at 32.3 uM by trypan blue exclusion method. It counts as functional. The settings on record: read-out: Activity. The method in brief: as §1
For data set [8], the system named is HL-60. The data set can be described thus: Induction of terminal cell differentiation in human HL60 cells assessed as cell viability at 64.6 uM by trypan blue exclusion method. It counts as functional. The note with it: read-out: Activity. The gist of the method:
as §1

Data set [9] relates to HL-60. The data set can be described thus: Induction of terminal cell differentiation in human HL60 cells assessed as naphthol AS-D chloroacetate esterase activity at 4 uM after 4 days. Type of data set: functional. The gist of the method: (§2)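 HL-60 cells were grown in RPMI 1640 with 5% heat-inactivated calf serum at 37°, 5% CO2. They were diluted to 1.2×10^5 cells/ml, preincubated 18 h, then exposed 4 days to DMSO-dissolved samples (final DMSO 0.1%, matched vehicle controls). Specific esterase (naphthol AS-D chloroacetate) was scored cytochemically with a commercial kit as the percentage of differentiated cells.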

Data set [10] deals with HL-60. The data set can be described thus: Induction of terminal cell differentiation in human HL60 cells assessed as naphthol AS-D chloroacetate esterase activity at 8.1 uM after 4 days. It counts as functional. The gist of the method: as §2
Data set [11] has as its system HL-60. The data set can be described thus: Induction of terminal cell differentiation in human HL60 cells assessed as naphthol AS-D chloroacetate esterase activity at 16.2 uM after 4 days. Type of data set: functional. The gist of the method:
as §2

The test system of data set [12] is HL-60. The data set can be described thus: Induction of terminal cell differentiation in human HL60 cells assessed as naphthol AS-D chloroacetate esterase activity at 32.3 uM after 4 days. It counts as functional. The gist of the method: as §2
In data set [13] the test system is HL-60. The data set can be described thus: Cytotoxicity against human HL60 cells at 64.6 uM by naphthol AS-D chloroacetate esterase activity. It counts as cell-based. The note with it: hl-60, 64.6 µM. The gist of the method:
(§3)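 After 4-day treatment of HL-60 cells (samples in DMSO, final 0.1%), cells stained cytochemically for α-naphthyl acetate esterase or naphthol AS-D chloroacetate esterase.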

The subject of data set [14] is HL-60. The data set can be described thus: Induction of cell differentiation in human HL60 cells assessed as alpha naphthyl esterase activity at 4 uM after 4 days. Type of data set: functional. The method in brief: (§4)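 HL-60 cells in RPMI 1640 with 5% heat-inactivated calf serum at 37° under 5% CO2. Log-phase cells diluted to 1.2×10^5 cells/ml and preincubated 18 h, then samples added in DMSO (final 0.1%, DMSO controls). Cells scored after 4 days.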

The test system of data set [15] is HL-60. The data set can be described thus: Induction of cell differentiation in human HL60 cells assessed as alpha naphthyl esterase activity at 8.1 uM after 4 days. Type of data set: functional. The method in brief:
as §4

Data set [16] has as its system HL-60. The data set can be described thus: Induction of cell differentiation in human HL60 cells assessed as alpha naphthyl esterase activity at 16.2 uM after 4 days. It counts as functional. The method in brief:
as §4

Data set [17] deals with HL-60. In words: Induction of cell differentiation in human HL60 cells assessed as alpha naphthyl esterase activity at 32.3 uM after 4 days. Type of data set: functional. The gist of the method: as §4
Data set [18] has as its system HL-60. The data set can be described thus: Cytotoxicity against human HL60 cells at 64.6 uM by alpha naphthyl esterase activity assay. It counts as cell-based. The settings on record: hl-60, 64.6 µM. The gist of the method: as §3
In data set [19] the test system is HL-60. The data set can be described thus: Cytotoxicity against human HL60 cells by [3H]thymidine incorporation assay. Type of data set: cell-based. The gist of the method: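 After 4-day sample treatment, 100 μl of HL-60 cells pulsed with 0.5 μCi/ml [3H]thymidine (65 Ci/mmol) for 16 h. Cells harvested and counted by liquid scintillation. Incorporation per 10^6 cells given as sample DPM divided by DMSO-control DPM.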

Data set [20] relates to HL-60. In words: Induction of terminal cell differentiation in human HL60 cells assessed as inhibition of [3H]thymidine incorporation at 32.3 uM after 4 days by liquid scintillation. Type of data set: functional. On the set-up: scale not given: the % may be the effect or the level left. The method in brief:
(§5)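 HL-60 cells were kept in RPMI 1640 with 5% heat-inactivated calf serum and penicillin/streptomycin at 37° under 5% CO2. Log-phase cells were diluted to 1.2×10^5 cells/ml and preincubated 18 h. Samples were added in DMSO (final 0.1%; vehicle controls matched) for 4 days. Aliquots then got 0.5 μCi/ml [3H]thymidine for 16 h more, were harvested and scintillation-counted. % incorporation per 10^6 cells = sample DPM / DMSO-control DPM.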

In data set [21] the test system is HL-60. In words: Induction of terminal cell differentiation in human HL60 cells assessed as inhibition of [3H]thymidine incorporation at 16.2 uM after 4 days by liquid scintillation. Type of data set: functional. Further details: scale not given: the % may be the effect or the level left. The gist of the method:
as §5

For data set [22], the system named is HL-60. The data set can be described thus: Induction of terminal cell differentiation in human HL60 cells assessed as inhibition of [3H]thymidine incorporation at 8.1 uM after 4 days by liquid scintillation. It counts as functional. Further details: scale not given: the % may be the effect or the level left. The method in brief: as §5
Data set [23] relates to HL-60. In words: Induction of terminal cell differentiation in human HL60 cells assessed as inhibition of [3H]thymidine incorporation at 4 uM after 4 days by liquid scintillation. Type of data set: functional. On the set-up: scale not given: the % may be the effect or the level left. The method in brief: as §5
The test system of data set [24] is HL-60. In words: Induction of terminal cell differentiation in human HL60 cells at 4 uM after 4 days by NBT reduction assay. It counts as functional. The method in brief:
(§6)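 Log-phase HL-60 cells (RPMI 1640, 5% heat-inactivated calf serum, 37°, 5% CO2) were diluted to 1.2×10^5 cells/ml, preincubated 18 h, then treated 4 days with samples in DMSO (final 0.1%; DMSO controls). 10^6 cells were mixed 1:1 with fresh PBS holding 2 mg/ml NBT and 5 μg/ml TPA, 1 h at 37°. Formazan-positive cells were counted microscopically as % NBT-positive.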

Data set [25] deals with HL-60. In words: Induction of terminal cell differentiation in human HL60 cells at 8.1 uM after 4 days by NBT reduction assay. Type of data set: functional. The method in brief:
as §6

In data set [26] the test system is HL-60. In words: Induction of terminal cell differentiation in human HL60 cells at 16.2 uM after 4 days by NBT reduction assay. It counts as functional. The gist of the method: as §6
Data set [27] relates to HL-60. In words: Induction of terminal cell differentiation in human HL60 cells at 32.3 uM after 4 days by NBT reduction assay. It counts as functional. The method in brief: as §6
Data set [28] concerns HL-60. In words: Cytotoxicity against human HL60 cells at 64.6 uM by NBT reduction assay. Type of data set: cell-based. The note with it: hl-60, 64.6 µM. The gist of the method: as §4
Data set [29] is described as follows: Cytotoxicity against human BC1 cells. It counts as functional. The settings on record: read-out: ED50 (the source's name). The gist of the method:
(§7)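 Cultured human cancer lines and murine P-388 cells. Complete dose-response data from at least five concentrations of test substance, each tested in duplicate.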

For data set [30], the system named is HT-1080. The data set can be described thus: Cytotoxicity against human HT1080 cells. The note with it: read-out: ED50 (the source's name). Type of data set: functional. The gist of the method:
as §7

Data set [31] deals with Lu1. In words: Cytotoxicity against human Lu1 cells. Type of data set: functional. The settings on record: read-out: ED50 (the source's name). The gist of the method:
as §7

In data set [32] the test system is SK-MEL. In words: Cytotoxicity against human SK-MEL cells. Type of data set: functional. The note with it: read-out: ED50 (the source's name). The method in brief:
as §7

Data set [33] concerns Col2. In words: Cytotoxicity against human Col2 cells. Type of data set: functional. The note with it: read-out: ED50 (the source's name). The gist of the method: as §7
The test system of data set [34] is KB. In words: Cytotoxicity against human KB cells. It counts as functional. The settings on record: read-out: ED50 (the source's name). The method in brief: as §7
The nature of data set [35]: Cytotoxicity against human multidrug-resistant KBV1 cells in presence of vinblastine. Type of data set: functional. The settings on record: KB-V1, read-out: ED50 (the source's name). The gist of the method: as §7
Data set [36] in a line: Cytotoxicity against human multidrug-resistant KBV1 cells in absence of vinblastine. It counts as functional. The settings on record: KB-V1, read-out: ED50 (the source's name). The method in brief: as §7
In data set [37] the test system is P388. In words: Cytotoxicity against mouse P388 cells. It counts as functional. The settings on record: read-out: ED50 (the source's name). The method in brief:
as §7

Data set [38] relates to A-431. In words: Cytotoxicity against human A431 cells. Type of data set: functional. The settings on record: read-out: ED50 (the source's name). The method in brief: as §7
Data set [39] relates to LNCaP. In words: Cytotoxicity against human LNCAP cells. It counts as functional. The settings on record: read-out: ED50. The method in brief: as §7
The test system of data set [40] is ZR-75-1. The data set can be described thus: Cytotoxicity against human ZR-75-1 cells. Type of data set: functional. The settings on record: ZR-75-1, read-out: ED50. The method in brief: as §7
Data set [41] is described as follows: Cytotoxicity against human U373 cells. The note with it: U373 MG, read-out: ED50. Type of data set: functional, U-373MG ATCC. The gist of the method: as §7

pEC50: −log10 of the molar value. Active and inactive are the calls of the source. The rule behind the calls is not given here.

Regarding `Oc1cnc2c(ccc3cc4c(cc32)OCO4)c1`, the result in [1], in data set [2] and in data set [3] was inactive.
Take `CC(C)=CCCC1(C)C=Cc2c(c3ccccc3n(C)c2=O)O1` (centres undefined): in data set [4], the viability at 4 µM was 98%. Further, in data set [5], the viability at 8.1 µM came to 95%. The viability at 16.2 µM in data set [6] was 93%. In [7], the viability at 32.3 µM was determined as 78%. In [8], the viability at 64.6 µM is 9%. The Activity in data set [9] is 5%; in data set [10] it was 5.5%; in data set [11] it was 6.5%; in data set [12] it was 14.5%; in data set [13] it was “Toxic”; in data set [14] it was 4.5%. The Activity is listed as 5.5% in data set [15]; 7.4% in [16]; 24.3% in data set [17]; “Toxic” in [18]; “Toxic” in data set [19]; 0% in data set [20]. Moreover, the Activity came to 0% in data set [21]; 0% in data set [22]; 0% in data set [23]; 3.5% in data set [24]; 8% in data set [25]; 9% in data set [26]. The Activity in data set [27] is 15.4%; in [28], “Toxic”. The result in data set [1], in data set [2] and in data set [3] was inactive. Moreover, the pEC50 in data set [29] is 4.54; in data set [30], 4.54; in [31] it was 4.54; in data set [32] it was 4.55; in data set [33], 4.52; in data set [34], 4.82. The pEC50 in [35] is 5.19; in data set [36], 4.67; in data set [37] it was 5.28; in data set [38], 4.54. Moreover, the EC50 worked out at 18.7 µM in data set [39], 10 µM in data set [40] and 17.1 µM in data set [41].

(Values after ChEMBL document CHEMBL1148054, “Chemical and bioactive constituents from Zanthoxylum simulans” (J Nat Prod, 1994).)
